# Screening results deposited in PubChem by Broad Institute.
# Rows were chosen to be rich in hits. Some 2.1% of all compounds tested hit in one or more screens of this group.
# PGC1a acetyl inh – modulators of PGC1a acetylation; U2OS PGC1a acetylation, AlphaScreen anti-acetyl-lysine; with virally co-expressed GCN5 acetyltransferase; inhibition, % at 15.6 µM; actives 0.17% (n = 350,000); AID 651687;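 active means every replicate shows inhibition of at least 40%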;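 further: 0% = neutral control wells and 100% = positive control wells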
# XiGFP reactiv – X-chromosome reactivation activator; XiGFP mouse fibroblasts, % GFP-positive cells imaging, 3 d; cells co-treated with 5-aza-dC sensitizer; scaled so ellipticine positive control = 100%; activation, % at 7.58 µM; actives 0.055% (n = 360,000);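 active means mean normalized replicate activation at least 10% and every replicate at or above 10%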;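 further: 0% = median of on-plate neutral control wells and 100% = ellipticine 6 µM median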
#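 Assay system – SV40-immortalized XiGFP fibroblast cells, line 68-5-11 · Buffer or medium – DMEM supplemented with 5-aza-dC as sensitizing agent · Dosing – one concentration, pinned · Benchmarks – positive control ellipticine, 6 µM final · Times – 3 days compound exposure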
# INS-1E GSIS act – primary screen for activators of insulin secretion dependent on glucose, INS-1E cells, GLuc reporter luminescence; INS-1E GLuc reporter insulin secretion, 2-3 h; activation, % at 16.6 µM; actives 0.61% (n = 370,000); AID 743287;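 active means lowest replicate activation of at least 40%, so every replicate reaches that level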;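 further: 0% = median of neutral control wells and 100% = median of IBMX positive control wells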
# EWS-Fli inh – inhibitors of EWS/Fli oncoprotein transcriptional activity; A673 NR0B1-luciferase reporter, viability-normalised; inhibition, % at 12.6 µM; actives 0.67% (n = 350,000);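 active means mean inhibition of at least 50% after viability correction, with every replicate also passing that limit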;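 further: firefly luciferase signal divided by Alamar Blue viability fluorescence both relative to DMSO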
# MLL AF4-AF9 inh – inhibitors of human MLL-AF4/AF9 interaction. P42568. AlphaScreen, biotin-AF4 peptide binding to FLAG-AF9. inhibition, % at 10 µM. actives 0.47% (n = 350,000). AID 651704;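 active means every replicate reaching a set inhibition limit, whatever the replicate mean, cut at about 25% in these data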;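 further: 0% = plate neutral control median and 100% = total signal loss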
# Target sequence (P42568 whole entry, looked up): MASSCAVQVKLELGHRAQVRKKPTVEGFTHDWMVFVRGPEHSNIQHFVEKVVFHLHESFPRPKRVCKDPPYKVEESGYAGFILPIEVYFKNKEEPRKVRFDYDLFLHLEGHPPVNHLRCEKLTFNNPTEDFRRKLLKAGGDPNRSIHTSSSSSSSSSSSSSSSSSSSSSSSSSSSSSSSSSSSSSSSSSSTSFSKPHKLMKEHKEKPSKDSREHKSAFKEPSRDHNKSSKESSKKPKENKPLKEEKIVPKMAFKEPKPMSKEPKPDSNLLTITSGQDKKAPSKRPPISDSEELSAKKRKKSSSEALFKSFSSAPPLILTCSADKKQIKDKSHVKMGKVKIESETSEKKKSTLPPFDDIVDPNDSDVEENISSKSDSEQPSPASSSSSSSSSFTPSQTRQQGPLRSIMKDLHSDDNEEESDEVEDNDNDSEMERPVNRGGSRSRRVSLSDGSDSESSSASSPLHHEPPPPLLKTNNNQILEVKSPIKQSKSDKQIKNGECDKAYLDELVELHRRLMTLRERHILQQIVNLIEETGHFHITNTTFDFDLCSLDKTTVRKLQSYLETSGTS
# PAX8 reporter – PAX8 transcriptional activity inhibition; inhibition, % at 12.6 µM; RMG-I TPO-luciferase reporter, SteadyGlo, 24 h; actives 1.2% (n = 360,000);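 active means mean replicate inhibition at least 60% with every replicate also reaching 60%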;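 further: luciferase light reporting Pax8 driven TPO promoter activity; plate controls were median of neutral control wells for no effect and mitoxantrone controls for full effect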
# Numbers without * were called inactive; ? = inconclusive; nt = no result shown.
SMILES,PGC1a acetyl inh,XiGFP reactiv,INS-1E GSIS act,EWS-Fli inh,MLL AF4-AF9 inh,PAX8 reporter
O=C(C[C@@H]1CC[C@H]2[C@@H](COC[C@H](O)CN2Cc2ccc3c(c2)OCO3)O1)Nc1ccc(-c2ccccc2)cc1,-3,0,-16,17,2,52
Cc1ccc(S(=O)(=O)N[C@H]2C=C[C@@H](CC(=O)NCCN3CCCCC3)O[C@H]2CO)cc1,105*,0,9,-7,0,5
COc1cccc(/C=C2\SC(=S)N(CCC(=O)Nc3ccc(O)cc3)C2=O)c1,6,0,nt,-24,4,-22
COc1cccc(-c2ccc3c(c2)[C@@H]2[C@@H](CCN2S(=O)(=O)c2ccccc2C)[C@H](CO)N3C)c1,-5,0,14,5,-2,82*
CCCNC(=O)N1C[C@@H]2N[C@H](C1)C2c1ccc(-c2cccc(F)c2)cc1 (some centres undefined),-10,0,-6,6,nt,8
Cc1ccc(/C=C2\SC(=S)N(CCCC(=O)Nc3nccs3)C2=O)cc1,15,0,nt,-7,-2,4
O=S1(=O)c2ccc(Br)cc2N2CCC[C@H]2CN1Cc1ccccc1,-12,0,-31,48,9,11
Cc1noc(C)c1S(=O)(=O)N(C)C[C@H]1Oc2ccc(NC(=O)Cc3cn(C)c4ccccc34)cc2C(=O)N([C@H](C)CO)C[C@@H]1C,nt,0,2,nt,nt,nt
CC(C)(C)[Si](C)(C)OC[C@@H]1[C@H]2c3ccccc3O[C@]1(C)NC(=S)N2C(=O)c1ccccc1,-9,nt,nt,10,1,95*
CCCn1c(NC(=O)c2cccc(S(=O)(=O)N3CCCC3)c2)nc2ccccc21,nt,nt,nt,nt,nt,74*
Cc1ccc(C2=NNC(=Nc3ccc(F)cc3)SC2)cc1,-15,0,-7,-53,4,12
CC(=O)Nc1ccc(CNc2nc(NC(C)C)nc3cc(-c4ccccc4)sc23)cc1,10,1,5,60*,1,73*
CCN(CC)c1ccc(NC(=S)Nc2ccc(F)cc2)cc1,1,0,-36,-85,27*,-121
CC(=O)Nc1ccc2c(c1)C(=O)N(C)C[C@H](C)[C@@H](CN(C)S(C)(=O)=O)O2,nt,0,4,nt,nt,nt
Cc1ccc(C(=O)N2CCCCC2)cc1NC1=C(Cl)C(=O)N(Cc2ccccc2)C1=O,nt,0,-49,15,-3,72*
Cc1ccc(S(=O)(=O)Nc2cccc(C(=O)NCc3cccnc3)c2)cc1F,nt,1,4,?,4,31
Cc1ccc(S(=O)(=O)N[C@H]2C=C[C@@H](CC(=O)N3CCC(Cc4ccccc4)CC3)O[C@H]2CO)cc1,12,0,-5,-1,4,-36
Cc1cccc(OCCNC(=O)c2ccc(Cl)c(S(=O)(=O)NCc3cccnc3)c2)c1,2,3,nt,57*,2,33
C[C@@H]1CN([C@@H](C)CO)S(=O)(=O)c2ccc(C#CC3CCCC3)cc2O[C@@H]1CN(C)Cc1cccnc1,-9,1,-10,12,6,18
COc1ccc(CCNC(=O)CNC(=O)c2ccc3c(c2)OCO3)cc1OC,nt,0,36,-12,0,4
Oc1ccc(C[C@H]2CNC(=S)N2CC2CCCN2C[C@H](Cc2ccccc2)N2C[C@H](Cc3ccc(O)cc3)N(CCc3ccccc3)C2=S)cc1 (some centres undefined),-19,0,11,19,-49,91*
C[C@H](O)C#Cc1ccc2c(c1)O[C@@H](CN(C)Cc1ccc(-c3ccccc3)cc1)[C@H](C)CN([C@H](C)CO)S2(=O)=O,7,-1,-2,-6,-2,94*
O=C(NCc1cccnc1)c1cccc(S(=O)(=O)NCc2ccccc2)c1,nt,0,46*,3,15,4
O=C(c1cnccn1)N1CC(=O)N2[C@@H](CO)[C@H](c3ccc(-c4ccccc4)cc3)[C@@H]2C1,4,0,9,-1,-5,-7
COc1ccc2c3c(n(C)c2c1)[C@H](CO)N(Cc1ccccc1)CC31CCN(C(=O)c2ccccc2F)CC1,-15,0,-11,31,7,17
SMILES,PGC1a acetyl inh,XiGFP reactiv,INS-1E GSIS act,EWS-Fli inh,MLL AF4-AF9 inh,PAX8 reporter
Cc1cc(C(=O)Nc2cccc3c2O[C@H](CN(C)Cc2ccc(Oc4ccccc4)cc2)[C@@H](C)CN([C@@H](C)CO)C3=O)n(C)n1,-1,0,-16,-19,nt,68*
C[C@H]1CN([C@@H](C)CO)C(=O)c2cc(C#CCc3ccccc3)cnc2O[C@H]1CN(C)Cc1ccccc1,2,0,-15,22,5,20
COCCNC(=O)C[C@H]1CC[C@H]2[C@@H](COc3ccc(NC(=O)Cc4ccccc4)cc3C(=O)N2C)O1,5,0,1,1,-3,-15
Cn1c(=O)c2cc(NC(=O)NCc3ccc(F)cc3)ccc2n1C/C=C/c1ccccc1,nt,1,nt,56*,2,25
O=C(c1ccc(F)cc1)N1C[C@@H]2N[C@H](C1)C2c1ccc(-c2ccccc2F)cc1 (some centres undefined),-15,0,20,3,nt,9
CCc1cccc(N=c2c([N+](=O)[O-])nn(-c3ccc(Cl)cc3)n2O)c1,nt,nt,-24,6,7,nt
COc1cccc(-c2ccc3c(c2)[C@H]2[C@H](CCN2S(=O)(=O)c2ccccc2C)[C@H](CO)N3C)c1,-38,0,19,5,?,25
COc1ccc(CCNC(=O)/C=C/c2ccc3ccccc3n2)cc1OC,5,0,-3,19,-1,77*
O=C(NN=Cc1c(O)ccc2ccccc12)c1ccncc1,3,0,nt,23,6,95*
COc1ccc(-n2c(-c3ccc(Br)cc3)c[n+]3c2CCc2ccccc2-3)cc1,nt,1,-38,11,4,79*
C[C@@H]1CCCCO[C@H](CN(C)Cc2ccc(Cl)c(Cl)c2)[C@@H](C)CN([C@@H](C)CO)C(=O)c2cc(NS(=O)(=O)c3ccc(Cl)cc3)ccc2O1,-9,0,-1,1,-3,80*
Cc1ccc(CSc2nccc(-c3c(C)nc4ccccn34)n2)cc1,-10,0,nt,56*,0,4
Cc1ccc(S(=O)(=O)Nc2ccc3c(c2)C(=O)N([C@H](C)CO)C[C@H](C)[C@H](CN(C)C(=O)Nc2ccc4c(c2)OCO4)O3)cc1,-9,0,1,-6,nt,-14
Cc1ccc(C(C)C)c(OCc2nn(CC(=O)c3ccc(Cl)cc3)c3[n+]2CCCCC3)c1,-1,0,nt,?,23,66*
CCNC(=O)C[C@@H]1CC[C@H]2[C@H](COc3ccc(NC(=O)Nc4ccc(C)cc4)cc3C(=O)N2C)O1,3,0,-6,-3,1,8
